{"source": "ChEMBL document CHEMBL1157960", "about": "“10-Phenyl-[12]-cytochalasins Z7, Z8, and Z9 from the marine-derived fungus Spicaria elegans” (J Nat Prod, 2006)", "key": {"A549": {"tested_on": "A549", "assay": "Cytotoxicity against human A549 cells after 72 hrs by MTT method", "format": "functional, cell-based", "settings": "A549, 72 h", "how_it_was_run": "(§1)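 Cells kept in RPMI-1640 with 10% FBS at 37 °C under 5% CO2/95% air. Seeded at 5 × 10^4 cells/mL and held 24 h before compound was added in DMSO at various concentrations. Incubation then ran 72 h. MTT (5 mg/mL stock) was added for 4 h, formazan was dissolved in DMSO, and absorbance was read at 540 nm. Result reported as IC50.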"}, "P388": {"tested_on": "P388", "assay": "Cytotoxicity against mouse P388 cells after 72 hrs by MTT method", "format": "functional, cell-based", "settings": "P388, 72 h", "how_it_was_run": "as §1"}}, "data": [{"smiles": "C=C1[C@@H](C)[C@H]2[C@H](Cc3ccccc3)NC(=O)[C@]23OC(=O)/C=C/[C@H](C)[C@H](O)[C@@H](C)C/C=C/[C@H]3[C@@H]1O", "values": [{"measurement": "IC50", "setting": "A549", "value": 8.8, "unit": "µM"}, {"measurement": "IC50", "setting": "P388", "value": 75, "unit": "µM"}]}, {"smiles": "CC1=C(C)[C@H]2[C@H](Cc3ccccc3)NC(=O)[C@]23OC(=O)/C=C/[C@H](C)[C@H](O)[C@@H](C)C/C=C/[C@H]3[C@@H]1O", "values": [{"measurement": "IC50", "setting": "A549", "value": 21, "unit": "µM"}, {"measurement": "IC50", "setting": "P388", "value": 56, "unit": "µM"}]}, {"smiles": "C[C@H]1C/C=C/[C@H]2[C@@H]3O[C@]3(C)[C@@H](C)[C@H]3[C@H](Cc4ccccc4)NC(=O)[C@]32OC(=O)O/C=C/[C@@](C)(O)C1=O", "note": "[CYTOCHALASIN E]", "values": [{"measurement": "IC50", "setting": "A549", "value": 0.0062, "unit": "µM"}, {"measurement": "IC50", "setting": "P388", "value": 0.093, "unit": "µM"}]}, {"smiles": "CC1=C(C)[C@H]2[C@H](Cc3ccccc3)NC(=O)[C@]23OC(=O)O/C=C/[C@@](C)(O)C(=O)[C@@H](C)C/C=C/[C@H]3[C@@H]1O", "note": "[CYTOCHALASIN K]", "values": [{"measurement": "IC50", "setting": "A549", "value": 8.4, "unit": "µM"}, {"measurement": "IC50", "setting": "P388", "value": 89, "unit": "µM"}]}, {"smiles": "CC1=C(C)[C@H]2[C@H](Cc3ccccc3)NC(=O)[C@]23OC(=O)/C=C/[C@@](C)(O)C[C@@H](C)C/C=C/[C@H]3[C@@H]1O", "note": "[CYTOCHALASIN Z9]", "values": [{"measurement": "IC50", "setting": "A549", "value": 8.7, "unit": "µM"}, {"measurement": "IC50", "setting": "P388", "value": 99, "unit": "µM"}]}]}
